# Laboratory results from PubChem BioAssay.
# This is one part of the list. Values without a mark were called inactive. Calls of active or inactive are those of the source.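 Rule for the calls, unless noted: active = inhibition reaching about 45% at 4 µM in either replicate (limit read from the data); inactive = the rest.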
# System: not listed separately
# Assay: PMA/ionomycin-induced NF-kB reporter inhibitors, Jurkat retest, confirmation, T-cell NF-kB inhibitor project, cell-based, luminescence, single concentration (AID 435020);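 note: plate controls were PMA/ionomycin stimulated DMSO wells for no effect and unstimulated DMSO wells for full effect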
# Details: Jurkat NF-kB luciferase, 16 h, at 4 µM, hits give high values
row,SMILES,inhibition
1,Cc1cc(C(=O)OCC(=O)NCc2ccco2)c(C)n1-c1ccccc1,6.4%
2,COc1ccc(C2=Nn3c(nnc3-c3ccccc3OC)SC2)cc1OC1CCCC1,58% (active)
3,O=c1oc2ccccc2cc1-c1cn(-c2ccccc2)c(=S)[nH]1,80.8% (active)
4,c1ccc2[nH]c(-c3nc4ccccc4[nH]3)nc2c1,-90%
5,Cn1ccc(=Nc2ccc(NC(=O)c3ccc(N=c4ccn(C)c5ccc([N+](=O)[O-])cc45)cc3)cc2)cc1,-15.3%
6,Clc1cccc(Cl)c1OCCOCCNCc1ccccc1,86.6% (active)
7,COc1ccc(Nc2ncnc3ccc(Br)cc23)c(OC)c1,88.2% (active)
8,COc1ccccc1-n1nnnc1S(=O)(=O)Cc1ccc(Cl)cc1,26.5%
9,CCN1/C(=C\c2ccc3ccccc3[n+]2CC)Sc2cc(C)ccc21,67.4% (active)
10,COC(=O)Cc1[nH]n(-c2nc3ccccc3s2)c(=O)c1C(C)=Nc1ccc(OC)cc1,79.2% (active)
11,O=C(Nc1nc2ccccc2s1)c1ccc2c(c1)OCO2,-106%
12,C=C(C)C(=O)O[C@H]1C/C(C)=C\C(=O)/C=C(\C)[C@H](O)[C@@H]2OC(=O)C(=C)[C@@H]21,34.6%
13,COc1cccc(/C=N/NC(=O)c2[nH]nc3c2CCc2ccccc2-3)c1O,39.9%
14,COc1ccc2cc1Oc1ccc(cc1)C[C@H]1c3cc(c(OC)cc3CCN1C)Oc1c(O)c(OC)cc3c1[C@H](C2)N(C)CC3,16.9%
15,CC(C)(C)c1ccc(Oc2ccc(N)cc2)cc1,11.6%
16,NC(N)=N/N=C/c1ccc(OCc2ccc(Cl)cc2Cl)cc1,-12.9%
17,NC(=O)c1c(NC(=O)c2ccccc2)sc2c1CCCC2,-110%
18,Cc1cccc(/C(N)=N/OC(=O)c2ccccc2Cl)c1,-97.8%
19,Cc1ccc(OCc2nc3ccccc3n2C)cc1,-91.5%
20,Clc1ccc2nc(CSc3ccccc3)cn2c1,-58.5%
21,Cc1csc(SCC(=O)Nc2sccc2C#N)n1,-98.6%
22,O=C(Nc1ccc(-c2nnc(-c3ccccc3)o2)cc1)C1CCCO1 (stereo unspecified),-47.8%
23,N/C(=N\OC(=O)N1c2ccccc2Sc2ccccc21)c1ccc(Br)cc1,6.45%
24,CC1(C)CC(N2CCN(C(c3ccccc3)c3ccccc3)CC2)=CC(=[N+]2CCCCC2)C1,69.6% (active)
25,OCCCNc1nccc(-c2cc(Nc3cccc(Cl)c3)ncn2)n1,97% (active)
26,CC[n+]1cc(C)ccc1/C=C/c1ccc(N(C)C)cc1,46%
27,CCOc1[nH]n(-c2ccc(Cl)cc2)c(=O)c1C=Nc1ccc(O)cc1,6%

# System: not listed separately
# Assay: activators of apoptotic CHOP UPR arm, confirmation, cell-based, CHO-CHOP luciferase reporter, single concentration (AID 463112; in the data active = activation above about 33%;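 note: 0% = DMSO wells and 100% = tunicamycin 10 µg/mL wells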)
# Details: CHO-CHOP cells, CHOP-luciferase reporter luminescence; at 10 µM; hits give high values; percent of tunicamycin response, DMSO as zero
# Procedure, shortened: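 Assay system: CHO-CHOP luciferase reporter cell line | Compound: Single dose of 10 µM compound, 0.5% DMSO final | Timing: 6 h compound treatment, 37 °C | Technique: Steady-Glo luciferase luminescence | Benchmarks: High control tunicamycin 10 µg/mL, low control DMSO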
row,SMILES,activation
1,Cc1ccc(Oc2nc(-c3ccccn3)nc3ccccc23)cc1,1.5%
2,Cc1cc(C(=O)CCl)c(C)n1CC1COc2ccccc2O1 (stereo unspecified),60.3% (active)
3,COc1ccc(C(C[N+](=O)[O-])n2nc(C)cc2C)cc1 (stereo unspecified),60% (active)
4,Cc1cccc(C)c1NC(=O)C(Cl)C(=O)c1ccccc1 (stereo unspecified),85.6% (active)
5,CCOc1ccc(N2C(=O)CC(N(O)c3ccccc3)C2=O)cc1 (stereo unspecified),186% (active)
6,Nc1ccccc1SC(C[N+](=O)[O-])c1ccccc1 (stereo unspecified),-9.65%
7,CCCOC1CCCN(Cc2cn(C)nc2-c2ccccc2F)C1 (stereo unspecified),-0.8%
8,CC(C)(C)C(=O)OCc1nc(-c2ccc(O)c(O)c2)cs1,144% (active)
9,O=C(N/N=C\c1cc2c(cc1Cl)OCO2)c1ccc(Br)s1,50.2% (active)
10,O=C(CN1CCN(S(=O)(=O)c2cc(Cl)ccc2Cl)CC1)c1ccc(O)c(O)c1,21.2%
11,Cc1cc(N/N=C\c2ccc(Br)cc2)nc(-n2nc(C)cc2C)n1,12.3%
12,CCc1nn(-c2cc(Oc3cccc4ccccc34)nc(-c3ccccc3)n2)c(N)c1C#N,40.1% (active)
13,CCc1ccc2c(c1)C1(NN=C(c3ccccc3)S1)C(=O)N2 (stereo unspecified),98.4% (active)

# Target: Sentrin-specific protease 8 (Homo sapiens) (UniProt Q96LD8)
# Assay: SENP8 protease inhibitors, retest, confirmation, biochemical, luminescence, single concentration (AID 488912;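 active = mean inhibition across replicates above about 50%, limit read from the data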)
# Details: Recombinant SENP8, Z-RLRGG-aminoluciferin luminescence, 60 min; at 12.5 µM; hits give high values
# Chain of Sentrin-specific protease 8 (Homo sapiens) (Q96LD8 whole entry, looked up): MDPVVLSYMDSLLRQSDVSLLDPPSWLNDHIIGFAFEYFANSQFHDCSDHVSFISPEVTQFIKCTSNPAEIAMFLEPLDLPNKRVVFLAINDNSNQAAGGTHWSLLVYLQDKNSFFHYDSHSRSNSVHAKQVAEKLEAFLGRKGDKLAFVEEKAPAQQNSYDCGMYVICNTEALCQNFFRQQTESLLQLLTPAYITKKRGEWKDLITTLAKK
row,SMILES,inhibition
1,O=c1oc2ccccc2cc1-c1cn(-c2ccccc2)c(=S)[nH]1,39.3%
2,c1ccc2[nH]c(-c3nc4ccccc4[nH]3)nc2c1,-14.2%
3,O=C(Nc1nc2ccccc2s1)c1ccc2c(c1)OCO2,66% (active)
4,Cc1cccc(/C(N)=N/OC(=O)c2ccccc2Cl)c1,97.7% (active)
5,Cc1ccc(OCc2nc3ccccc3n2C)cc1,8.9%
6,Clc1ccc2nc(CSc3ccccc3)cn2c1,53.7% (active)
7,Cc1csc(SCC(=O)Nc2sccc2C#N)n1,93.1% (active)
8,O=C(Nc1ccc(-c2nnc(-c3ccccc3)o2)cc1)C1CCCO1 (stereo unspecified),28.8%

# Target: Sentrin-specific protease 6 (Homo sapiens) (UniProt Q9GZR1)
# Assay: SENP6 protease inhibitors, confirmation, biochemical, luminescence, single concentration (AID 488915;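 active = mean inhibition above about 50% in the one-dose retest, limit read from the data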)
# Details: recombinant SENP6, Z-RLRGG-aminoluciferin luminescence; at 12.5 µM; hits give high values
# Chain of Sentrin-specific protease 6 (Homo sapiens) (Q9GZR1 628-1112 limits assumed): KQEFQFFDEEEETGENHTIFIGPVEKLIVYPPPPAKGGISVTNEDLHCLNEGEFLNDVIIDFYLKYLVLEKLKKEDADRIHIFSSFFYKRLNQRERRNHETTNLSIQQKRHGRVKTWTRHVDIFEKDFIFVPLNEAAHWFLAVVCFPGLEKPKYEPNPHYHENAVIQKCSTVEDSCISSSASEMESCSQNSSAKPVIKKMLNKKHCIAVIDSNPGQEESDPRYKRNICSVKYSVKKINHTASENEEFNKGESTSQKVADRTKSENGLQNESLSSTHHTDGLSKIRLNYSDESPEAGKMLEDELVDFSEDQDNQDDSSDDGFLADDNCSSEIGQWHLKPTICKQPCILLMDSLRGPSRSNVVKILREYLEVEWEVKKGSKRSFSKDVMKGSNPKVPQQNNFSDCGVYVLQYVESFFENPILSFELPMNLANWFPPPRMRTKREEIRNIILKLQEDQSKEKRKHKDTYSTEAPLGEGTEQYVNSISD
row,SMILES,inhibition
1,O=c1oc2ccccc2cc1-c1cn(-c2ccccc2)c(=S)[nH]1,47.9%
2,c1ccc2[nH]c(-c3nc4ccccc4[nH]3)nc2c1,42.7%
3,O=C(Nc1nc2ccccc2s1)c1ccc2c(c1)OCO2,95.1% (active)
4,Cc1cccc(/C(N)=N/OC(=O)c2ccccc2Cl)c1,98.9% (active)
5,Cc1ccc(OCc2nc3ccccc3n2C)cc1,54.5% (active)
6,Clc1ccc2nc(CSc3ccccc3)cn2c1,55.6% (active)
7,Cc1csc(SCC(=O)Nc2sccc2C#N)n1,96.1% (active)
8,O=C(Nc1ccc(-c2nnc(-c3ccccc3)o2)cc1)C1CCCO1 (stereo unspecified),21.4%
